pKi: −log10 of the molar value. Values joined by “and” are separate entries in the source; they are usually repeats but may differ in a detail not shown here. Identical values can stand only once.
How the values were obtained:
[1] = molecular target: Coagulation factor X (Homo sapiens, UniProt P00742); experiment: Binding affinity against human coagulation factor Xa
How it was run: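 Human fXa at 100 pM final with Pefachrome-FXA substrate, in 100 mM phosphate buffer with 0.1% bovine serum albumin at pH 7.4. Compounds were taken from Me₂SO stocks into the buffer.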

[2] = molecular target: Serine protease 1 (Homo sapiens, UniProt P07477); experiment: Binding affinity against human trypsin
Serine protease 1, sequence (P07477 whole entry): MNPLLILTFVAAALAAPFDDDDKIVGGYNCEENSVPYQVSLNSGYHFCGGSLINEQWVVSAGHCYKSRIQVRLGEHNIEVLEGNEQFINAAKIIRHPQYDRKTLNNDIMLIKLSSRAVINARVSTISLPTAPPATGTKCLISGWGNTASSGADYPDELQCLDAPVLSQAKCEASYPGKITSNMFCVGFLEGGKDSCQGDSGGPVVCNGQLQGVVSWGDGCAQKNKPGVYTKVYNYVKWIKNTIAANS
How it was run: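 Human trypsin at 1 nM final with Pefachrome-TRY chromogenic substrate, in 100 mM phosphate, 0.1% bovine serum albumin, pH 7.4. Test compounds were dissolved in Me₂SO and diluted into the assay buffer. The read-out was the optical density increase at 405 from substrate cleavage.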

[3] = molecular target: Prothrombin (Homo sapiens, UniProt P00734); experiment: Affinity for human thrombin
How it was run: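 Chromogenic assay with 1 nM human thrombin and Pefachrome-TH substrate, in 100 mM phosphate buffer with 0.1% bovine serum albumin at pH 7.4. Compounds were dissolved in Me₂SO and diluted into the buffer. Hydrolysis was followed as the rise in optical density at 405 on a microplate reader.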

Coagulation factor X, sequence (P00742 41-179 limits assumed): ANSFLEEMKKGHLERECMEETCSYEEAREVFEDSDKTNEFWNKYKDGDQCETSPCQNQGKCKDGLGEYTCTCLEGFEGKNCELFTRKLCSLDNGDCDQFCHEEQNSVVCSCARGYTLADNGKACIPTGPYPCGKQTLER
Coagulation factor X, sequence (P00742 235-488 limits assumed): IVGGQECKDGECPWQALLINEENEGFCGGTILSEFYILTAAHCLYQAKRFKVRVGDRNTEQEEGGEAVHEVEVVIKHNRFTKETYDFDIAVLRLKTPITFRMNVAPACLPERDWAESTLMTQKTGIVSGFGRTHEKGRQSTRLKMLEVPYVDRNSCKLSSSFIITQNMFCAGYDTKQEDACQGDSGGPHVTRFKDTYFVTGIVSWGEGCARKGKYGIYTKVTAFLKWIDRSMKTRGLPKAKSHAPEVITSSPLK

pKi [1]	pKi [2]	pKi [3]	Compound
7.89	6.25	4.75	N=C(N)c1cccc(C(=O)N[C@@H](C(=O)N2CCN(c3ccncc3)CC2)c2ccccc2)c1
6.10	5.96		N=C(N)c1cccc(C(=O)NC(C(=O)NCC2CCC(CN)CC2)c2ccc(-c3ccccc3)cc2)c1 (stereo unspecified)
4.42	4.90		CC(C)[C@H](NC(=O)c1cccc(C(=N)N)c1)C(=O)NCC1CCC(CN)CC1 (stereo partly specified)
5.60	5.22		N=C(N)c1cccc(C(=O)NC(C(=O)NCC2CCC(CN)CC2)c2ccc(Cl)cc2)c1 (stereo unspecified)
6.07	5.48	5.51	N=C(N)c1cccc(C(=O)N[C@@H](C(=O)NCCc2ccccc2)c2ccccc2)c1
7.00	5.68		N=C(N)c1cccc(C(=O)NC(C(=O)NCC2CCC(CN)CC2)c2cccc3ccccc23)c1 (stereo unspecified)
8.00	6.27	5.93	N=C(N)c1cccc(C(=O)N[C@@H](C(=O)N2CCC(C(=O)c3ccc(F)cc3)CC2)c2ccccc2)c1
	5.35 and 5.25	5.19	N=C(N)c1cccc(C(=O)NC(C(=O)NCC2CCC(CN)CC2)c2ccccc2)c1 (stereo unspecified)
7.55	5.26	5.64	COc1ccc(CNC(=O)[C@H](NC(=O)c2cccc(C(=N)N)c2)c2ccccc2)cc1
4.98	5.10		CSCC[C@H](NC(=O)c1cccc(C(=N)N)c1)C(=O)NCC1CCC(CN)CC1 (stereo partly specified)
5.64	5.00		CSCC[C@@H](NC(=O)c1cccc(C(=N)N)c1)C(=O)NCC1CCC(CN)CC1 (stereo partly specified)
6.92	5.66	5.10	N=C(N)c1cccc(C(=O)N[C@@H](C(=O)N2CCN(Cc3ccccc3)CC2)c2ccccc2)c1
7.52	6.19	5.87	N=C(N)c1cccc(C(=O)N[C@@H](C(=O)N2CCC(Cc3ccccc3)CC2)c2ccccc2)c1
6.84	5.66		N=C(N)c1cccc(C(=O)N[C@@H](C(=O)NCCCc2ccccc2)c2ccccc2)c1
6.04	5.27	5.07	N=C(N)c1cccc(C(=O)N[C@@H](C(=O)NCc2ccccc2)c2ccccc2)c1
	4.64		N=C(N)c1cccc(C(=O)NCC(=O)NCC2CCC(CN)CC2)c1 (stereo unspecified)
	6.49	5.90	N=C(N)c1cccc(C(=O)N[C@@H](C(=O)N2CCC(C(=O)c3ccccc3)CC2)c2ccccc2)c1
6.30	5.39	4.59	N=C(N)c1cccc(C(=O)N[C@@H](C(=O)NCc2ccc(CN)cc2)c2ccccc2)c1
4.59	4.76		N=C(N)c1cccc(C(=O)N[C@H](Cc2ccccc2)C(=O)NCC2CCC(CN)CC2)c1 (stereo partly specified)
6.30	5.07		N=C(N)c1cccc(C(=O)N[C@@H](C(=O)NCC2CCC(CN)CC2)C2CCCCC2)c1 (stereo partly specified)
	6.34	5.10	N=C(N)c1cccc(C(=O)N[C@@H](C(=O)N2CCN(C(=O)c3ccccc3)CC2)c2ccccc2)c1
	4.79		CC(C)[C@@H](NC(=O)c1cccc(C(=N)N)c1)C(=O)NCC1CCC(CN)CC1 (stereo partly specified)
5.11	5.44		N=C(N)c1cccc(C(=O)N[C@H](C(=O)NCC2CCC(CN)CC2)C2CCCCC2)c1 (stereo partly specified)
7.82	5.90	5.42	N=C(N)c1cccc(C(=O)N[C@@H](C(=O)N2CCN(c3ccc(F)cc3)CC2)c2ccccc2)c1
7.38	5.31		Cc1ccc(CNC(=O)[C@H](NC(=O)c2cccc(C(=N)N)c2)c2ccccc2)cc1
4.47	4.90		N=C(N)c1cccc(C(=O)N[C@@H](Cc2ccccc2)C(=O)NCC2CCC(CN)CC2)c1 (stereo partly specified)
7.80	6.47	5.76	N=C(N)c1cccc(C(=O)N[C@@H](C(=O)N2CCN(c3ccccc3)CC2)c2ccccc2)c1
6.52	5.41		N=C(N)c1cccc(C(=O)NC(C(=O)NCC2CCC(CN)CC2)c2cccc(Cl)c2)c1 (stereo in doubt; 9)
6.52	5.29		N=C(N)c1cccc(C(=O)NC(C(=O)NCC2CCC(CN)CC2)c2cccc(Cl)c2)c1 (stereo in doubt; 11)

Reference: ChEMBL document CHEMBL1134227, “The design of phenylglycine containing benzamidine carboxamides as potent and selective inhibitors of factor Xa” (Bioorg Med Chem Lett, 2001)
